Screening results as filed in PubChem BioAssay.
OXTR ag = human OXTR agonists, primary screen, fluorescence, CHO-OTR cells, Fluo-8 calcium; Fluo-8 calcium fluorescence; normalized: DMSO 0%, oxytocin 100%; activation, % at 3 µM; 320,000 tested, 0.32% active; AID 2435, 2010;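 active = activation above the mean of all tested compounds plus 3 SD, cutoff set per screening run, cut at about 20% in these data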;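 note: peak over basal fluorescence ratio from a 100 s FLIPR kinetic read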
Target sequence (P30559 whole entry, looked up): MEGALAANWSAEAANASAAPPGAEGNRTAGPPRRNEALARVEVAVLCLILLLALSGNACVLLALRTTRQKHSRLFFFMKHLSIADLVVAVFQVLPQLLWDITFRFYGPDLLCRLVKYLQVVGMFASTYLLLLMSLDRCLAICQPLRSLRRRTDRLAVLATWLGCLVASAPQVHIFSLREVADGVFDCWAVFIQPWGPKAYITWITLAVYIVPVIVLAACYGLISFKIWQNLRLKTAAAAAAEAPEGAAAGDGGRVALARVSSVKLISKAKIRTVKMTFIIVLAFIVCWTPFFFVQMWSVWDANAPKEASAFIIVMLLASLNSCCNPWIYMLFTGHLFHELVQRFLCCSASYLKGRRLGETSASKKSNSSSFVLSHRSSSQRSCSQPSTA
V1R ag counter = agonists of human V1a receptor, primary screen, counter-screen for OXTR agonist project, fluorescence, CHO-V1R cells; 320,000 tested, 0.25% active; Fluo-8 calcium fluorescence, agonist mode; 0% DMSO, 100% 3 nM vasopressin; activation, % at 3 µM; AID 2797, 2010;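 active = activation above the mean activation of all tested compounds plus 3 SD, per screening run, cut at about 20% in these data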;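 note: signal is peak over basal fluorescence ratio across a 100 second FLIPR read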
TAAR1 agonist = human TAAR1 agonists, primary screen, Fluo-8 calcium fluorescence, CHO RD-HGA16 cells. vehicle wells 0%, saturating PEA agonist 100%. 360,000 tested, 0.99% active. activation, % at 3 µM;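 active = activation above the mean activation of all test compounds in the run plus 3 SD, cut at about 38% in these data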
Target sequence (Q96RJ0 whole entry, looked up): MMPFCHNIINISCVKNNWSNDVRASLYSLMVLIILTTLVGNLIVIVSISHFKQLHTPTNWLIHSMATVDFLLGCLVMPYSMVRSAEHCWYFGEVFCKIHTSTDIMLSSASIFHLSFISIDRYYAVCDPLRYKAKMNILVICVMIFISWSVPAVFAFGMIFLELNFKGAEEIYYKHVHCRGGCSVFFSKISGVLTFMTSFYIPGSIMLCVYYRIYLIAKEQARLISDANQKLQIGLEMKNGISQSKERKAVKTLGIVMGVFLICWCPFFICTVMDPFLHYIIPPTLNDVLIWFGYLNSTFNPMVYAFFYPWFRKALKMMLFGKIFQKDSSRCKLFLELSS
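Test system: RD-HGA16 (CHO) cells co-expressing Gα16 and hTAAR1 | Doses: Single dose, 3 µM | Schedule: 17-24 h seeding, 75 min 37 °C dye, 30 min RT | Evaluation: % activation from peak over basal fluorescence ratio, DMSO-to-PEA scaled | Technique: Kinetic Fluo-8 calcium fluorescence | Benchmarks: Low control DMSO, high control PEA (EC100)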
TAAR1 antagonist = human TAAR1 antagonists, primary screen, Fluo-8 calcium fluorescence, CHO RD-HGA16 cells. Trace amine-associated receptor 1 (Homo sapiens), Q96RJ0. antagonist. inhibition, % at 3 µM. 360,000 tested, 1.5% active;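 active = inhibition above a per-plate cutoff, the mean inhibition of test compounds on that plate plus 3 SD, cut at about 49% in these data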
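Test system: RD-HGA16 CHO cells with stable hTAAR1 and Gα16 / Probe or stimulus: EC80 β-phenethylamine stimulus / Times: seeding 17-24 h prior, 75-min 37 °C, 30-min RT dye loading / Detection: Fluo-8 calcium-sensitive fluorescence / Read-out basis: % inhibition scaled between DMSO and EC80 PEA controls / Repeats: singlicate, one well per test compound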
OXTR potentiate = human OXTR potentiators, primary screen, fluorescence, CHO-OTR cells, Fluo-8 calcium. Oxytocin receptor (Homo sapiens), P30559. Fluo-8 calcium fluorescence, potentiator mode; 0% = oxytocin EC15, 100% = EC100. activation, % at 3 µM. AID 2445, 2010. 320,000 tested, 0.061% active;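 active = activation above that plate's cutoff, the mean activation of tested compounds plus 3 SD, cut at about 6.6% in these data, passing the limit was not always enough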
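Material: human OTR in CHO cells. Compound: 3.0 µM, one dose. Timing: compound 6 min at room temperature before oxytocin, 100 s read. Evaluation: % activation of max/min ratio relative to oxytocin controls. Replication: single well per compound, singlicate. Signal: Fluo-8 calcium dye fluorescence.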
nonsel antag count = nonselective antagonists in TAAR1 counter-screen cells, counter-screen for hTAAR1 antagonist project, cell-based, fluorescence, calcium; shares compounds with TAAR1 antagonist; inhibition, % at 3 µM; counterscreen cell line, antagonist mode; 2,400 tested, 77% active; in the data active = inhibition above about 22%;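 note: CHO-Ga16 host cells stimulated with ATP at an EC80 level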
TAAR1 antag conf = human TAAR1 antagonists, retest of hits, confirmation, cell-based, fluorescence | shares compounds with TAAR1 antagonist | TAAR1-expressing cells, fluorescence antagonist read-out | inhibition, % at 3 µM | 2,400 tested, 40% active; in the data active = inhibition above about 49%;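 note: CHO-Ga16 host cells challenged with agonist PEA near its EC80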
Ga16 nonsel ag = calcium activation in Ga16-expressing cells, counter-screen for TAAR1 antagonist project, cell-based, fluorescence. 2,400 tested, 18% active. activation, % at 3 µM. shares compounds with TAAR1 antagonist. agonist counterscreen; in the data active = activation above about 12%
TAAR1 ag count = TAAR1 activation by candidate antagonists – cell-based, fluorescence, counter-screen for TAAR1 antagonist project. shares compounds with TAAR1 antagonist. hTAAR1 cell line, agonist mode. activation, % at 3 µM. 2,400 tested, 2% active. AID 651955, 2012; in the data active = activation above about 37%;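 note: CHO cells stably expressing TAAR1 with calcium dye readout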
Numbers stand for hits; - = inactive; . = not tested or not shown; ! = a repeat was not active. Most compounds without a hit are left out; they make up all but 2.3% or so of the library.

SMILES | OXTR ag | V1R ag counter | TAAR1 agonist | TAAR1 antagonist | OXTR potentiate | nonsel antag count | TAAR1 antag conf | Ga16 nonsel ag | TAAR1 ag count
COCCCn1cnnc1SCc1nc2sc(C(C)=O)c(C)c2c(=O)[nH]1 | - | - | - | - | - | . | . | . | .
Cc1cccc(N2CCN(C(=O)c3ccc(Cl)c(NC4=NC5CS(=O)(=O)CC5S4)c3)CC2C)c1 (centres undefined) | - | - | - | 56.0 | - | 26.4 | - | - | -
COC(=O)CCN1CCC2CC1c1cc(-c3cccc(C)c3)ccc12 (centres undefined) | . | . | - | - | . | . | . | . | .
CC(C)CCNC(=O)C(c1ccc(O)cc1)N(Cc1cccs1)C(=O)C1COc2ccccc2O1 (centres undefined) | - | - | - | 57 | - | 27 | 54 | - | -
C[C@@H](NCCc1ccc(O)cc1)[C@@H](O)c1ccc(O)cc1 | - | - | - | - | - | . | . | . | .
CC(=O)Oc1ccccc1C(=O)C=Cc1cccc([N+](=O)[O-])c1 | . | . | - | - | . | . | . | . | .
COc1ccccc1-c1cccc(-c2nc(C(=O)Nc3nccs3)cc3c2[C@H](CCO)N(C(C)=O)C3)c1 | . | . | - | 71 | . | 30 | 51 | - | -
CC(C)(C)OC(=O)CNC(=O)c1[nH]cnc1C(=O)NCCCCCNC(=O)OC(C)(C)C | - | - | - | 68 | - | 41 | 60 | 16 | -
Cc1ccc(NS(=O)(=O)c2ccc3c(c2)CCC(=O)N3)cc1C | - | - | - | 103! | - | - | - | - | -
CC(=O)Nc1ccc(S(=O)(=O)N(Cc2ccco2)Cc2cc3ccccc3[nH]c2=O)cc1 | - | - | - | 73 | - | 27 | 57 | - | -
Cc1ccc(C(=O)NCCOc2ccc(Cl)cc2)cc1 | - | - | - | - | - | . | . | . | .
COc1ccc2[nH]c3c(=O)n(/N=C/[C@H]4C(C)C=C(C)CC4C)c(=O)[nH]c3c2c1 (some centres undefined) | - | - | - | 60 | - | 34 | - | - | -
COc1ccc(OC2C(=O)N(CCc3ccc(OC)c(OC)c3)C2c2ccc3c(c2)OCO3)cc1 (centres undefined) | - | - | - | 57 | - | 22 | - | - | -
Cc1ccc(S(=O)(=O)N2CCC(NC(=O)c3cccc(C)c3)CC2)cc1 | - | - | - | - | - | . | . | . | .
CCC(CO)Oc1cc(NCc2cccc(OC)c2)c2ncn(C(C)C)c2c1 (centres undefined) | - | - | - | 106.2 | - | - | - | - | -
O=C(Nc1cccc(-c2cnc3ccccc3n2)c1)c1ccncc1 | - | - | - | - | - | . | . | . | .
CC(OC(=O)c1ccc(-n2cnnn2)cc1)C(=O)N(C)c1ccccc1 (centres undefined) | . | . | - | - | . | . | . | . | .
COc1ccc(C(C(=O)NCCC(C)C)N(CCCO)C(=O)c2snc(C(N)=O)c2N)cc1OC (centres undefined) | - | - | - | - | - | . | . | . | .
Nc1ccn(Cc2ccc(F)cc2)n1 | - | - | - | - | - | . | . | . | .
CN(Cc1cnn(-c2ccccc2)c1)C(=O)c1cccc(S(=O)(=O)N(C)c2ccccc2)c1 | . | . | - | 63 | . | 35 | - | - | -
CCN(Cc1ccccc1)C(=O)c1nn(-c2ccc(OC)cc2)c(=O)c2c1c1ccccc1n2C | - | - | - | 85 | - | 34 | - | - | -
COc1ccc([N+](=O)[O-])c(O)c1C(C)=O | . | . | - | - | . | . | . | . | .
Cc1ccc(C(=O)Nc2ccc(C(=O)N/N=C/c3cccnc3)cc2)cc1 | - | - | - | - | - | . | . | . | .
O=C(CN1CCC(n2nnc3cc(F)ccc32)CC1)NC1CC1 | - | - | - | - | - | . | . | . | .
O=C(COC(=O)CCc1nc2ccccc2s1)Nc1nc(-c2ccccc2)cs1 | - | - | - | 55.1 | - | 33.0 | - | - | -
SMILES | OXTR ag | V1R ag counter | TAAR1 agonist | TAAR1 antagonist | OXTR potentiate | nonsel antag count | TAAR1 antag conf | Ga16 nonsel ag | TAAR1 ag count
COc1ccc(/C=C(\C#N)C(=O)c2c(C)[nH]c3ccccc23)cc1OC | - | - | - | 58.8 | - | - | - | - | -
CCOc1ccc2[nH]c(=O)c(CN(Cc3nnnn3Cc3ccco3)C3CCCCC3)cc2c1 | - | - | - | 54 | - | 28 | 58 | - | -
Cc1ccc2[nH]c3c(c2c1)CNCC3 | - | - | - | - | - | . | . | . | .
CNC(=O)c1c(NC(=O)c2ccco2)sc2c1CCC2 | - | - | - | - | - | . | . | . | .
O=C1N/C(=C/c2ccc(Br)cc2)C(O)=C1C=NCc1ccccc1 | - | - | - | 105.0 | - | - | - | - | -
Cc1cccc(-c2noc(CCC(=O)NCc3ccccc3)n2)c1 | - | - | - | 106 | - | - | - | - | -
O=C(Nc1cccc(-c2cnc3ccccc3n2)c1)c1ccco1 | - | - | - | 54 | - | - | - | - | -
C=CCn1c(=S)[nH]c2cc(C(=O)Nc3ccc(F)cc3)ccc2c1=O | - | - | - | 62 | - | 35 | - | 15 | -
CCCCNC(=O)C[C@@H]1C[C@@]2(C(=O)OC)CCCCC=C2N(Cc2ccco2)C1=O | . | . | - | - | . | . | . | . | .
O=C(NCc1ccccc1)[C@@H]1CCCN1C(=O)[C@H]1CCCN1C(=O)c1ccccc1Cl | . | . | - | - | . | . | . | . | .
CCc1nc2ccc(C(=O)NCCCn3ccnc3)cn2c1N(C)Cc1nccs1 | . | . | - | - | . | . | . | . | .
